{
  "source": "ChEMBL document CHEMBL2176871",
  "about": "“Development of ligands at γ-aminobutyrric acid type A (GABAA) receptor subtype as new agents for pain relief” (Bioorg Med Chem, 2011)",
  "key": {"Mus musculus [1]": {"tested_on": "Mus musculus", "assay": "Analgesic activity in Swiss albino mouse abdominal constriction model assessed as decrease in number of acetic acid-induced writhing at 10 to 30 mg/kg, po after 30 mins", "assay_type": "functional, organism-based", "conditions": "Abdomen", "summary_of_the_method": "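Male Swiss albino mice (23–30 g). Compounds given po in 1% CMC vehicle 30 min before the test. Acetic acid 0.6% injected i.p. at 10 ml/kg. Stretching movements were counted for 10 min, starting 5 min after the acetic acid injection. 8–15 mice per group.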"}, "Rattus norvegicus [2]": {"tested_on": "Rattus norvegicus", "assay": "Toxicity in Sprague-Dawley rat mononeuropathy pain model assessed as effect on contralateral paw pressure at 10 mg/kg, po after 15 mins by paw pressure test", "assay_type": "organism-based", "set-up": "dose 10 mg/kg, route oral", "conditions": "in vivo, 0.25 h", "summary_of_the_method": "(§1)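 Same sciatic-ligation rat model, 14 days after surgery. Threshold measured on the non-operated contralateral hind paw by analgesimeter at 32 g/s; first-struggle endpoint; 250 g cut-off; pretest rats outside 40–75 g rejected. Compound given po in 10 ml/kg; readings at 15, 30 and 45 min.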"}, "Rattus norvegicus [3]": {"tested_on": "Rattus norvegicus", "assay": "Toxicity in Sprague-Dawley rat mononeuropathy pain model assessed as effect on contralateral paw pressure at 30 mg/kg, po after 30 mins by paw pressure test", "assay_type": "organism-based", "set-up": "dose 30 mg/kg, route oral", "conditions": "in vivo, 0.5 h", "summary_of_the_method": "as §1"}, "Rattus norvegicus [4]": {"tested_on": "Rattus norvegicus", "assay": "Toxicity in Sprague-Dawley rat mononeuropathy pain model assessed as effect on contralateral paw pressure at 1 mg/kg, po after 30 mins by paw pressure test", "assay_type": "organism-based", "set-up": "dose 1 mg/kg, route oral", "conditions": "in vivo, 0.5 h", "summary_of_the_method": "as §1"}, "Bos taurus": {"species": "Bos taurus", "assay": "Displacement of [3H]Ro151788 from GABA(A)/BzR in bovine cerebral cortex membrane at 10 uM", "assay_type": "cell membranes", "summary_of_the_method": "(§2)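 Bovine cerebral cortex membranes in 50 mM Tris-citrate pH 7.4; [3H]flumazenil displacement. Compounds first tested at a fixed 10 µM; Ki determined only when inhibition exceeded 80%, using at least six concentrations. Five experiments run in triplicate; IC50 obtained by iterative curve fitting and converted to Ki with the Cheng–Prusoff equation.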"}, "Rattus norvegicus [5]": {"tested_on": "Rattus norvegicus", "assay": "Toxicity in Sprague-Dawley rat mononeuropathy pain model assessed as effect on contralateral paw pressure at 10 mg/kg, po after 30 mins by paw pressure test", "assay_type": "organism-based", "set-up": "dose 10 mg/kg, route oral", "conditions": "in vivo, 0.5 h", "summary_of_the_method": "as §1"}, "Rattus norvegicus [6]": {"tested_on": "Rattus norvegicus", "assay": "Antinociceptive activity in Sprague-Dawley rat mononeuropathy pain model assessed as increase in injured paw pressure at 30 mg/kg, po after 30 mins by paw pressure test relative to non-treated control", "assay_type": "functional", "summary_of_the_method": "(§3)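 Chronic constriction injury: loose ligatures placed on the common sciatic nerve under chloral hydrate; contralateral sham dissection. Tested 14 days after surgery. Paw pressure applied at 32 g/s; threshold taken as the force causing the first struggle; cut-off 250 g; pretest outliers (<40 g or >75 g) excluded. Oral dosing in 10 ml/kg; read at 15, 30 and 45 min; compared with a CMC-treated group.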"}, "Rattus norvegicus [7]": {"tested_on": "Rattus norvegicus", "assay": "Antinociceptive activity in Sprague-Dawley rat mononeuropathy pain model assessed as increase in injured paw pressure at 30 mg/kg, po after 15 mins by paw pressure test relative to non-treated control", "assay_type": "functional", "summary_of_the_method": "as §3"}, "Rattus norvegicus [8]": {"tested_on": "Rattus norvegicus", "assay": "Toxicity in Sprague-Dawley rat mononeuropathy pain model assessed as effect on contralateral paw pressure at 60 mg/kg, po after 30 mins by paw pressure test", "assay_type": "organism-based", "set-up": "dose 60 mg/kg, route oral", "conditions": "in vivo, 0.5 h", "summary_of_the_method": "as §1"}, "Rattus norvegicus [9]": {"tested_on": "Rattus norvegicus", "assay": "Toxicity in Sprague-Dawley rat mononeuropathy pain model assessed as effect on contralateral paw pressure at 1 mg/kg, po after 45 mins by paw pressure test", "assay_type": "organism-based", "set-up": "dose 1 mg/kg, route oral", "conditions": "in vivo, 0.75 h", "summary_of_the_method": "as §1"}, "Rattus norvegicus [10]": {"tested_on": "Rattus norvegicus", "assay": "Antinociceptive activity in Sprague-Dawley rat mononeuropathy pain model assessed as increase in injured paw pressure at 30 mg/kg, po after 45 mins by paw pressure test relative to non-treated control", "assay_type": "functional", "summary_of_the_method": "as §3"}, "Mus musculus [11]": {"tested_on": "Mus musculus", "assay": "Antihyperalgesic activity Swiss albino mouse […] assessed as licking latency time at 30 mg/kg, po after 15 mins by hot plate test (reference value: 17.9 +/- 1.1 secs)", "assay_type": "functional", "summary_of_the_method": "(§4)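 Hot plate at 52.5 ± 0.1 °C in non-diabetic male Swiss mice. Latency to licking of fore or hind paws was timed before dosing and every 15 min up to 60 min after oral dosing. Mice with pretest latencies below 12 s or above 18 s were excluded. Cut-off was 45 s.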"}, "Rattus norvegicus [12]": {"tested_on": "Rattus norvegicus", "assay": "Antinociceptive activity in Sprague-Dawley rat mononeuropathy pain model assessed as increase in injured paw pressure at 1 mg/kg, po after 30 mins by paw pressure test relative to non-treated control", "assay_type": "functional", "summary_of_the_method": "as §3"}, "Mus musculus [13]": {"tested_on": "Mus musculus", "assay": "Antihyperalgesic activity against streptozotocin-induced hyperalgesia in Swiss albino mouse […] assessed as licking latency time at 30 mg/kg, po after 45 mins by hot plate test (reference value: 9.2 +/- 0.8 secs)", "assay_type": "functional"}, "[14]": {"assay": "Displacement of [3H]Ro151788 from GABA(A)/BzR in bovine cerebral cortex membrane", "assay_type": "cell membranes, Bos taurus", "summary_of_the_method": "as §2"}, "Rattus norvegicus [15]": {"tested_on": "Rattus norvegicus", "assay": "Toxicity in Sprague-Dawley rat mononeuropathy pain model assessed as effect on contralateral paw pressure at 1 mg/kg, po after 15 mins by paw pressure test", "assay_type": "organism-based", "set-up": "dose 1 mg/kg, route oral", "conditions": "in vivo, 0.25 h", "summary_of_the_method": "as §1"}, "Mus musculus [16]": {"tested_on": "Mus musculus", "assay": "Antihyperalgesic activity Swiss albino mouse […] assessed as licking latency time at 30 mg/kg, po after 30 mins by hot plate test (reference value: 17.9 +/- 1.1 secs)", "assay_type": "functional", "summary_of_the_method": "as §4"}, "Rattus norvegicus [17]": {"tested_on": "Rattus norvegicus", "assay": "Antinociceptive activity in Sprague-Dawley rat mononeuropathy pain model assessed as increase in injured paw pressure at 60 mg/kg, po after 45 mins by paw pressure test relative to non-treated control", "assay_type": "functional", "summary_of_the_method": "as §3"}, "Rattus norvegicus [18]": {"tested_on": "Rattus norvegicus", "assay": "Toxicity in Sprague-Dawley rat mononeuropathy pain model assessed as effect on contralateral paw pressure at 60 mg/kg, po after 45 mins by paw pressure test", "assay_type": "organism-based", "set-up": "dose 60 mg/kg, route oral", "conditions": "in vivo, 0.75 h", "summary_of_the_method": "as §1"}, "Rattus norvegicus [19]": {"tested_on": "Rattus norvegicus", "assay": "Toxicity in Sprague-Dawley rat mononeuropathy pain model assessed as effect on contralateral paw pressure at 30 mg/kg, po after 45 mins by paw pressure test", "assay_type": "organism-based", "set-up": "dose 30 mg/kg, route oral", "conditions": "in vivo, 0.75 h", "summary_of_the_method": "as §1"}, "Mus musculus [20]": {"tested_on": "Mus musculus", "assay": "Antihyperalgesic activity against streptozotocin-induced hyperalgesia in Swiss albino mouse […] assessed as licking latency time at 30 mg/kg, po after 15 mins by hot plate test (reference value: 9.2 +/- 0.8 secs)", "assay_type": "functional"}, "Mus musculus [21]": {"tested_on": "Mus musculus", "assay": "Antihyperalgesic activity Swiss albino mouse […] assessed as licking latency time at 30 mg/kg, po after 45 mins by hot plate test (reference value: 17.9 +/- 1.1 secs)", "assay_type": "functional", "summary_of_the_method": "as §4"}, "Rattus norvegicus [22]": {"tested_on": "Rattus norvegicus", "assay": "Antinociceptive activity in Sprague-Dawley rat mononeuropathy pain model assessed as increase in injured paw pressure at 1 mg/kg, po after 15 mins by paw pressure test relative to non-treated control", "assay_type": "functional", "summary_of_the_method": "as §3"}, "Rattus norvegicus [23]": {"tested_on": "Rattus norvegicus", "assay": "Antinociceptive activity in Sprague-Dawley rat mononeuropathy pain model assessed as increase in injured paw pressure at 1 mg/kg, po after 45 mins by paw pressure test relative to non-treated control", "assay_type": "functional", "summary_of_the_method": "as §3"}, "Mus musculus [24]": {"tested_on": "Mus musculus", "assay": "Anticonvulsant activity in Swiss albino mouse […] assessed as protection against intraperitoneally administered pentylenetetrazol-induced seizures at 30 mg/kg, po after 30 mins", "assay_type": "functional", "summary_of_the_method": "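Male Swiss albino mice. Compounds given po and PTZ 90 mg/kg injected 30 min later; PTZ was dissolved in 0.9% NaCl saline. Clonic generalized convulsions were recorded over 30 min. Each value is the mean of 10 mice. The methods give the PTZ route as s.c. and the table footnote gives it as ip.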"}, "Rattus norvegicus [25]": {"tested_on": "Rattus norvegicus", "assay": "Antinociceptive activity in Sprague-Dawley rat mononeuropathy pain model assessed as increase in injured paw pressure at 60 mg/kg, po after 15 mins by paw pressure test relative to non-treated control", "assay_type": "functional", "summary_of_the_method": "as §3"}, "Rattus norvegicus [26]": {"tested_on": "Rattus norvegicus", "assay": "Toxicity in Sprague-Dawley rat mononeuropathy pain model assessed as effect on contralateral paw pressure at 30 mg/kg, po after 15 mins by paw pressure test", "assay_type": "organism-based", "set-up": "dose 30 mg/kg, route oral", "conditions": "in vivo, 0.25 h", "summary_of_the_method": "as §1"}, "Rattus norvegicus [27]": {"tested_on": "Rattus norvegicus", "assay": "Toxicity in Sprague-Dawley rat mononeuropathy pain model assessed as effect on contralateral paw pressure at 10 mg/kg, po after 45 mins by paw pressure test", "assay_type": "organism-based", "set-up": "dose 10 mg/kg, route oral", "conditions": "in vivo, 0.75 h", "summary_of_the_method": "as §1"}},
  "note": "Activity calls are given as the source filed them.",
  "data": [
    {"molecule": "Cc1cnn2c1n[n+]([O-])c1ccc(OCc3ccccc3)cc12", "values": [
      {"measurement": "Activity", "setting": "Mus musculus [1]", "result": "inactive"},
      {"measurement": "Activity", "setting": "Rattus norvegicus [2]", "result": 60.4, "unit": "g"},
      {"measurement": "Activity", "setting": "Rattus norvegicus [3]", "result": 63.8, "unit": "g"},
      {"measurement": "Activity", "setting": "Rattus norvegicus [4]", "result": 60.6, "unit": "g"},
      {"measurement": "inhibition", "setting": "Bos taurus", "result": "> 80", "unit": "%"},
      {"measurement": "Activity", "setting": "Rattus norvegicus [5]", "result": 62.7, "unit": "g"},
      {"measurement": "Activity", "setting": "Rattus norvegicus [6]", "result": 44.2, "unit": "g"},
      {"measurement": "Activity", "setting": "Rattus norvegicus [7]", "result": 52.8, "unit": "g"},
      {"measurement": "Activity", "setting": "Rattus norvegicus [8]", "result": 60.8, "unit": "g"},
      {"measurement": "Activity", "setting": "Rattus norvegicus [9]", "result": 59.1, "unit": "g"},
      {"measurement": "Activity", "setting": "Rattus norvegicus [10]", "result": 35.2, "unit": "g"},
      {"measurement": "Time", "setting": "Mus musculus [11]", "result": 17.2, "unit": "s"},
      {"measurement": "Activity", "setting": "Rattus norvegicus [12]", "result": 34.5, "unit": "g"},
      {"measurement": "Time", "setting": "Mus musculus [13]", "result": 18.8, "unit": "s"},
      {"measurement": "Ki", "setting": "[14]", "result": 4.66, "unit": "nM"},
      {"measurement": "Activity", "setting": "Rattus norvegicus [15]", "result": 57.3, "unit": "g"},
      {"measurement": "Time", "setting": "Mus musculus [16]", "result": 18.1, "unit": "s"},
      {"measurement": "Activity", "setting": "Rattus norvegicus [17]", "result": 31.5, "unit": "g"},
      {"measurement": "Activity", "setting": "Rattus norvegicus [18]", "result": 57.2, "unit": "g"},
      {"measurement": "Activity", "setting": "Rattus norvegicus [19]", "result": 60.5, "unit": "g"},
      {"measurement": "Time", "setting": "Mus musculus [20]", "result": 14.9, "unit": "s"},
      {"measurement": "Time", "setting": "Mus musculus [21]", "result": 18.5, "unit": "s"},
      {"measurement": "Activity", "setting": "Rattus norvegicus [22]", "result": 32.3, "unit": "g"},
      {"measurement": "Activity", "setting": "Rattus norvegicus [23]", "result": 30.8, "unit": "g"},
      {"measurement": "Activity", "setting": "Mus musculus [24]", "result": 10, "unit": "%"},
      {"measurement": "Activity", "setting": "Rattus norvegicus [25]", "result": 50.1, "unit": "g"},
      {"measurement": "Activity", "setting": "Rattus norvegicus [26]", "result": 62.7, "unit": "g"},
      {"measurement": "Activity", "setting": "Rattus norvegicus [27]", "result": 63.5, "unit": "g"}
    ]}
  ]
}
